Test results as given in ChEMBL document CHEMBL1143913, “Pyrimidinone-peptoid hybrid molecules with distinct effects on molecular chaperone function and cell proliferation” (Bioorg Med Chem, 2008).

Legend:
[1] = tested on: Saccharomyces cerevisiae; test: Inhibition of SV40 T antigen-stimulated Hsp70 ATPase in yeast assessed as ATP hydrolysis relative to control
Outline: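 Yeast Ssa1p was pre-bound to ATP and run as a single-turnover assay with purified SV40 TAg (0.4 µM). Compound (300 µM) or DMSO was added at 60 s, and that time was set to zero. Runs were averaged over multiple experiments, kinetics were fitted, and the value is the fold change in TAg-stimulated ATP hydrolysis versus DMSO.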

[2] = tested on: MCF7; test: Antiproliferative activity against human MCF7 cells after 96 hrs by MTS assay; type: functional; details: MCF7, 96 h
Outline: (§1)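 Cells were kept in exponential growth in DMEM with 10% FBS, 1% penicillin and 1% glutamine, seeded at 4,000 per well and grown 48 h, with a time-zero plate counted. They were then exposed for 72 h to DMSO (1 v/v) or a concentration range in quadruplicate. Cell number was read by MTS/N-methylphenazine methylsulfate absorbance at 490 minus 630 nm. GI50 is relative to DMSO over the 72 h or 96 h period, and values above 50 µM are given as >50.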

[3] = tested on: SK-BR-3; test: Antiproliferative activity against human SK-BR3 cells after 96 hrs by MTS assay; type: functional; details: SK-BR-3, 96 h; outline: as §1
[4] = tested on: HT-29; test: Antiproliferative activity against human HT29 cells after 96 hrs by MTS assay; type: functional; details: HT-29, 96 h; outline: as §1
[5] = tested on: Saccharomyces cerevisiae; test: Inhibition of yeast Hsp70 ATPase assessed as ATP hydrolysis relative to control
Outline: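 Purified yeast Hsp70 (Ssa1p) was pre-bound to ATP and run as a single-turnover assay, so that only the hydrolysis step is measured. Compound (300 µM) or DMSO was added at 0 s, and that time was set to zero. Results from multiple experiments were averaged, kinetics were fitted, and the value is the fold change in hydrolysis versus DMSO.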

[6] = Binding affinity to Hsp70
[7] = Binding affinity to Hsp90

Fold change [1] | GI50 [2] [µM] | GI50 [3] [µM] | GI50 [4] [µM] | Fold change [5] | EC50 ([3]; read-out: ED50 (the source's name)) [µM] | Kd [6] [µM] | Kd [7] [µM] | SMILES
-2 | 14.7 | 27 | > 50 | 1.7 | 8 |  |  | CCCCCCN(C(=O)CCCCCN1C(=O)NC(c2ccc(-c3ccccc3)cc2)C(C(=O)OCc2ccccc2)=C1C)C(C(=O)NCCCC)c1ccc(OCC(=O)OC)c(C(=O)OC)c1 (stereo not drawn)
-1.1 | 2.4 | 6.5 | 4.8 | 1.1 |  |  |  | CCCCCCN(C(=O)CCCCCN1C(=O)NC(c2ccccc2)C(C(=O)OCc2ccccc2)=C1C)C(C(=O)NCCCC)c1ccc(OCC(=O)OC)c(C(=O)OC)c1 (stereo not drawn)

More lines, now with the values behind:

SMILES | Fold change [1] | GI50 [2] [µM] | GI50 [3] [µM] | GI50 [4] [µM] | Fold change [5] | EC50 ([3]; read-out: ED50 (the source's name)) [µM] | Kd [6] [µM] | Kd [7] [µM]
CC(C)(C)NC(=O)C(c1ccc(I)cc1)N(CCN1CCOCC1)C(=O)CCCNC(=O)c1ccccc1 (stereo not drawn) | -2 | > 50 | > 50 | > 50 | 1.1 |  |  | 
CCCCNC(=O)C(c1ccc(OCC(=O)OC)c(C(=O)OC)c1)N(CCOC)C(=O)CCCCCN1C(=O)NC(c2ccc(-c3ccccc3)cc2)C(C(=O)OCc2ccccc2)=C1C (stereo not drawn) | -1.8 | 7.8 | 8.8 | 3.1 | 1.5 |  |  | 
N=C(N)NCCCCCCC(=O)NC(O)C(=O)NCCCCNCCCN (stereo not drawn) [GUSPERIMUS] |  |  |  |  |  |  | 4 | 4
CCCCCCN(C(=O)CCCCCN1C(=O)NC(C2CC2)C(C(=O)OCc2ccccc2)=C1C)C(C(=O)NCCCC)c1ccc(OCC(=O)OC)c(C(=O)OC)c1 (stereo not drawn) | -2.6 | 6.3 | 6.2 | 5.3 | 1.2 |  |  | 
